Data taken from ChEMBL document CHEMBL4190374, “Structure-Function Evaluation of Imidazopyridine Derivatives Selective for δ-Subunit-Containing γ-Aminobutyric Acid Type A (GABAA) Receptors” (J Med Chem, 2018).

Assays:
[1] = molecular target: T1, Gamma-aminobutyric acid receptor subunit alpha-6/beta-3/gamma-2 (Rattus norvegicus) (UniProt P18508+P30191+P63079); test: Agonist activity at rat […] GABA-A receptor alpha6beta3gamma2 expressed in HEK293 cells assessed as ratio of I0 to GABA Imax at 10 uM in absence of GABA by patch-clamp assay; format: cell-based
In short: (§1)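 Whole-cell patch clamp on single fluorescent HEK 293 cells 48 h after transient co-transfection with rat subunit cDNAs plus eGFP. Extracellular solution 135 mM NaCl, 5.3 mM KCl, 2 mM CaCl2, 2 mM MgSO4, 10 mM HEPES pH 7.4, perfused 3 mL/min. Compound at 10 µM without GABA. Current expressed relative to 1 mM GABA at the same receptor (I0/Imax GABA), mean ± S.D. of n experiments.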

[2] = molecular target: Gamma-aminobutyric acid receptor subunit alpha-4/beta-3/gamma-2 (Rattus norvegicus) (UniProt P18508+P28471+P63079); test: Agonist activity at rat […] GABA-A receptor alpha4beta3gamma2 expressed in HEK293 cells assessed as ratio of I0 to GABA Imax at 10 uM in absence of GABA by patch-clamp assay; format: cell-based; in short: as §1
[3] = molecular target: Gamma-aminobutyric acid receptor subunit alpha-1/beta-3/delta (Rattus norvegicus, UniProt P18506+P62813+P63079); test: Modulation of rat […] GABA-A receptor alpha1beta3delta expressed in HEK293 cells in presence of GABA by patch-clamp assay; format: cell-based
In short: (§2)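 Rat GABA-A subunits were transiently co-transfected with eGFP into HEK293 cells on coverslips. Fluorescent cells were recorded by whole-cell patch clamp 48 h later; bath pH 7.4, KCl/KOH pipette pH 7.2. Compound was applied at increasing concentrations up to 10 µM with the receptor-specific GABA EC20. Peak currents were fitted logistically for EC50, Hill and % modulation, as mean ± S.E.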

[4] = molecular target: Gamma-aminobutyric acid receptor subunit alpha-6/beta-3/delta (Rattus norvegicus) (UniProt P18506+P30191+P63079); test: Displacement of [3H]EBOB from rat GABA-A receptor alpha6beta3delta expressed in HEK293 cell membranes up to 10 uM after 90 mins by liquid scintillation counting analysis relative to control
In short: (§3)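 Crude membranes from HEK 293 cells transiently Ca-phosphate-transfected with rat subunit cDNAs, harvested at 48 h. Membranes (150-200 µg protein) incubated with 3 nM [3H]EBOB in 50 mM Tris/citrate pH 7.3 plus 0.2 M NaCl. Compound up to 10 µM, final DMSO 0.1%, no GABA, 90 min at 21 °C. Bound radioligand collected by GF/C filtration and counted by scintillation.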

[5] = molecular target: T2, Gamma-aminobutyric acid receptor subunit alpha-1/beta-3/delta (Rattus norvegicus) (UniProt P18506+P62813+P63079); test: Agonist activity at rat […] GABA-A receptor alpha1beta3delta expressed in HEK293 cells assessed as ratio of I0 to GABA Imax at 10 uM in absence of GABA by patch-clamp assay; format: cell-based; in short: as §1
[6] = molecular target: T2, Gamma-aminobutyric acid receptor subunit alpha-1/beta-3/delta (Rattus norvegicus); test: Displacement of [3H]EBOB from rat GABA-A receptor alpha1beta3delta expressed in HEK293 cell membranes at 10 uM after 90 mins by liquid scintillation counting analysis relative to control; in short: as §3
[7] = molecular target: GABA-A receptor alpha6beta3delta (++); test: Modulation of rat eGFP-fused GABA-A receptor alpha6beta3delta expressed in HEK293 cells in presence of GABA by patch-clamp assay
[8] = molecular target: T3, Gamma-aminobutyric acid receptor subunit alpha-4/beta-3 (Rattus norvegicus) (UniProt P28471+P63079); test: Agonist activity at rat […] GABA-A receptor alpha4beta3 expressed in HEK293 cells assessed as ratio of I0 to GABA Imax at 10 uM in absence of GABA by patch-clamp assay; format: cell-based; in short: as §1
Rattus norvegicus [9] = species on record: Rattus norvegicus; test: Selectivity ratio of IC50 for rat GABA-A receptor alpha4beta3gamma2 expressed in HEK293 cells to IC50 for rat GABA-A receptor alpha4beta3delta expressed in HEK293 cells; format: cell-based
[10] = molecular target: T4, Gamma-aminobutyric acid receptor subunit alpha-4/beta-3 (Rattus norvegicus, UniProt P28471+P63079); test: Displacement of [3H]EBOB from rat GABA-A receptor alpha4beta3 expressed in HEK293 cell membranes after 90 mins by liquid scintillation counting analysis; in short: as §3
[11] = molecular target: Gamma-aminobutyric acid receptor subunit alpha-1/beta-3/gamma-2 (Rattus norvegicus) (UniProt P18508+P62813+P63079); test: Agonist activity at rat […] GABA-A receptor alpha1beta3gamma2 expressed in HEK293 cells assessed as ratio of I0 to GABA Imax at 10 uM in absence of GABA by patch-clamp assay; format: cell-based; in short: as §1
[12] = molecular target: Gamma-aminobutyric acid receptor subunit alpha-6/beta-3 (Rattus norvegicus) (UniProt P30191+P63079); test: Agonist activity at rat […] GABA-A receptor alpha6beta3 expressed in HEK293 cells assessed as ratio of I0 to GABA Imax at 10 uM in absence of GABA by patch-clamp assay; format: cell-based; in short: as §1
[13] = molecular target: Gamma-aminobutyric acid receptor subunit alpha-6/beta-2 (Rattus norvegicus) (UniProt P30191+P63138); test: Displacement of [3H]EBOB from rat GABA-A receptor alpha6beta2 expressed in HEK293 cell membranes up to 10 uM after 90 mins by liquid scintillation counting analysis relative to control; in short: as §3
[14] = system: GABA-A receptor alpha6beta3delta (++); test: Modulation of rat eGFP-fused GABA-A receptor alpha6beta3delta expressed in HEK293 cells up to 10 uM in presence of GABA by patch-clamp assay relative to control
[15] = molecular target: Gamma-aminobutyric acid receptor subunit alpha-4/beta-3/gamma-2 (Rattus norvegicus, UniProt P18508+P28471+P63079); test: Displacement of [3H]EBOB from rat GABA-A receptor alpha4beta3gamma2 expressed in HEK293 cell membranes after 90 mins by liquid scintillation counting analysis; in short: as §3
Rattus norvegicus [16] = species on record: Rattus norvegicus; test: Selectivity ratio of IC50 for rat GABA-A receptor alpha4beta3 expressed in HEK293 cells to IC50 for rat GABA-A receptor alpha4beta3delta expressed in HEK293 cells; format: cell-based
[17] = molecular target: T3, Gamma-aminobutyric acid receptor subunit alpha-4/beta-3 (Rattus norvegicus); test: Modulation of rat […] GABA-A receptor alpha4beta3 expressed in HEK293 cells up to 10 uM in presence of GABA by patch-clamp assay relative to control; format: cell-based; in short: as §2
[18] = molecular target: T4, Gamma-aminobutyric acid receptor subunit alpha-4/beta-3; test: Modulation of rat […] GABA-A receptor alpha4beta3 expressed in HEK293 cells in presence of GABA by patch-clamp assay; format: cell-based; in short: as §2
Rattus norvegicus [19] = species on record: Rattus norvegicus; test: Selectivity ratio of IC50 for rat GABA-A receptor alpha6beta3delta expressed in HEK293 cells to IC50 for rat GABA-A receptor alpha6beta2delta expressed in HEK293 cells; format: cell-based
[20] = molecular target: T1, Gamma-aminobutyric acid receptor subunit alpha-6/beta-3/gamma-2 (Rattus norvegicus); test: Modulation of rat […] GABA-A receptor alpha6beta3gamma2 expressed in HEK293 cells up to 10 uM in presence of GABA by patch-clamp assay relative to control; format: cell-based; in short: as §2

T4 sequence (P28471 whole entry): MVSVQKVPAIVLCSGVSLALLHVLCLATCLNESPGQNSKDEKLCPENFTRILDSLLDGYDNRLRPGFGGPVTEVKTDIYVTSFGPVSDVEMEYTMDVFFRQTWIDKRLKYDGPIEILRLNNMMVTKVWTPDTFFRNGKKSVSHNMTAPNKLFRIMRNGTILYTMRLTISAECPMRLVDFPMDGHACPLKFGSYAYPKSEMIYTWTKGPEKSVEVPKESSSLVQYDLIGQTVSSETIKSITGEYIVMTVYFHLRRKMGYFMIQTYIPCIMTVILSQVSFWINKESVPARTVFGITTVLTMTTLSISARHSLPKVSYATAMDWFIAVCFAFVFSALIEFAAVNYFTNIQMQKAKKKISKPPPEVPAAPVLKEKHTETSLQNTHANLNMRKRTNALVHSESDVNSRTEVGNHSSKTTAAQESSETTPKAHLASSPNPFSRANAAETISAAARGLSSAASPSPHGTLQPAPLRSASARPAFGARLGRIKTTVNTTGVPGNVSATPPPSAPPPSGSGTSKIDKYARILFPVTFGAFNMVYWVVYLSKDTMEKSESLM
T4 sequence (P63079 whole entry): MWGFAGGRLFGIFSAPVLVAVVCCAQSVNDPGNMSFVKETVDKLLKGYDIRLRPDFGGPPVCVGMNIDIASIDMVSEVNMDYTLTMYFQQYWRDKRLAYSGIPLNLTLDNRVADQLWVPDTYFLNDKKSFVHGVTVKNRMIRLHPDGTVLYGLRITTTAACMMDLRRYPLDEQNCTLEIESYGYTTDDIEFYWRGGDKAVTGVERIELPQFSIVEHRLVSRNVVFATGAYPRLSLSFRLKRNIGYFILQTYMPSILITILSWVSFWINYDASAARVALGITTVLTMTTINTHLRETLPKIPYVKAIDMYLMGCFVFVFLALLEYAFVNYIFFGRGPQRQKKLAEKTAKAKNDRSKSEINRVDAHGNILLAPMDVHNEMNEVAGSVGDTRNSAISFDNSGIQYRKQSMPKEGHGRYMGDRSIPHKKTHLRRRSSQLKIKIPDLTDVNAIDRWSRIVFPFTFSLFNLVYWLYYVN
Chain of Gamma-aminobutyric acid receptor subunit alpha-1/beta-3/delta (P18506 whole entry): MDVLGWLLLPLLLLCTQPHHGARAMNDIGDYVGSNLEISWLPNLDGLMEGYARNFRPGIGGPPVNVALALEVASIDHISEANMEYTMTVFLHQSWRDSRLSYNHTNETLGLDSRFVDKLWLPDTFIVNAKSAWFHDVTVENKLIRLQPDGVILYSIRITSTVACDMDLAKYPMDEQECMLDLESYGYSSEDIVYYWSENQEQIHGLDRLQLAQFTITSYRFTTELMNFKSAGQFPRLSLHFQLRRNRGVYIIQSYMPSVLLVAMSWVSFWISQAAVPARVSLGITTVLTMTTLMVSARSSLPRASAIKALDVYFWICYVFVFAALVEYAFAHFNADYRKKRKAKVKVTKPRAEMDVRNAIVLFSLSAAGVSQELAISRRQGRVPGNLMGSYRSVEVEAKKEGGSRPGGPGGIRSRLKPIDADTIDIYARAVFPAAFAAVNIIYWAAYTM
Chain of Gamma-aminobutyric acid receptor subunit alpha-1/beta-3/delta (P62813 whole entry): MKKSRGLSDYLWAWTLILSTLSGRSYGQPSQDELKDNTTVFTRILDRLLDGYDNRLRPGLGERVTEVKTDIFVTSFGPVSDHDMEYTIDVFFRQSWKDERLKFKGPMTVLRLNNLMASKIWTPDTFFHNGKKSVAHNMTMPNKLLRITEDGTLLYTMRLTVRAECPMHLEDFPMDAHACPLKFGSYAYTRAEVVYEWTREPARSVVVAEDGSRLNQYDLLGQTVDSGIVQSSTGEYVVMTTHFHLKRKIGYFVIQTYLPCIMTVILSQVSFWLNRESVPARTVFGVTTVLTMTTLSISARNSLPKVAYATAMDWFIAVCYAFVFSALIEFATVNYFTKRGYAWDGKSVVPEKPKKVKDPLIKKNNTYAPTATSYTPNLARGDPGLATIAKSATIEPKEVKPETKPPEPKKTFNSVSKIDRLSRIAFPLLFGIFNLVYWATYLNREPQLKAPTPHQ
Chain of Gamma-aminobutyric acid receptor subunit alpha-1/beta-3/delta (P63079 whole entry): as the sequence (P63079 whole entry) above
Chain of Gamma-aminobutyric acid receptor subunit alpha-4/beta-3/gamma-2 (P18508 whole entry): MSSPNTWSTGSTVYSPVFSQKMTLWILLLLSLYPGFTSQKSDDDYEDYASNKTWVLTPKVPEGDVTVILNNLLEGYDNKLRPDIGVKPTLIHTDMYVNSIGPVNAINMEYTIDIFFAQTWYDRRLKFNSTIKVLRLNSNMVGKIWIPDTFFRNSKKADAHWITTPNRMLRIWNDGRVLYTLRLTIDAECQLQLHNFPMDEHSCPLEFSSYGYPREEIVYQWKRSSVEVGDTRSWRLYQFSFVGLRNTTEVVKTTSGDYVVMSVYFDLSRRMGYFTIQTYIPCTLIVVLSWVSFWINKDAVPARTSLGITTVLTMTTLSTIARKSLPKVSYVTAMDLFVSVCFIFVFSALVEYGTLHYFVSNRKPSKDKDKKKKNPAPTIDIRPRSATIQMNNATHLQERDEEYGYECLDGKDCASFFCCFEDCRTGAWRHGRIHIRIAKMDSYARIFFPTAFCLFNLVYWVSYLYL
Chain of Gamma-aminobutyric acid receptor subunit alpha-4/beta-3/gamma-2 (P28471 whole entry): as the sequence (P28471 whole entry) above
Chain of Gamma-aminobutyric acid receptor subunit alpha-4/beta-3/gamma-2 (P63079 whole entry): as the sequence (P63079 whole entry) above

Ratio [1]: 1.12
Ratio [2]: 0.163
EC50 [3]: 100 nM
Imax [4]: 84%
Ratio [5]: 0.323
Imax [6]: 18%
EC50 [7]: 130 nM
Ratio [8]: 0.124
IC50 [10]: 1860 nM
Ratio [11]: 0.058
Ratio [12]: 1.48
Imax [13]: 93%
Activity [14]: 802%
IC50 [15]: 3290 nM
Activity [17]: 168%
EC50 [18]: 60 nM
Activity [20]: 157%
Structure (SMILES): O=C(Nc1c(-c2cccs2)nc2c(Br)cc(Br)cn12)c1ccc(Cl)cc1
Ratio IC50 (Rattus norvegicus [9]): 7
Ratio IC50 (Rattus norvegicus [16]): 4
Ratio IC50 (Rattus norvegicus [19]): 2
